Key:
Rattus norvegicus [1] = assay: Biodistribution in Sprague-Dawley rat kidneys(2) 15 minutes after intravenous administration, [99mTc]/[125I] IAP ratio); format: ADME, organism-based, Kidney; details: in vivo, 0.25 h
Outline: (§1)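 99mTc complex and [125I]iodoantipyrine were co-injected iv into rats. Rats were killed by cardiectomy at 2 or 15 min, and organs were excised, weighed and gamma-counted in two channels with spillover correction. The ratio is 99mTc percent dose divided by 125I percent dose in the same organ, averaged over three rats. Radiochemical purity of the complexes was >95% by reversed-phase HPLC.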

Rattus norvegicus [2] = assay: Biodistribution in Sprague-Dawley rat skin 2 minutes after intravenous administration, [99mTc]/[125I] IAP ratio); format: ADME, organism-based, Zone of skin; details: in vivo; outline: as §1
Rattus norvegicus [3] = assay: Biodistribution in Sprague-Dawley rat small intestine 15 minutes after intravenous administration, [99mTc]/[125I] IAP ratio); format: ADME, organism-based; details: in vivo, 0.25 h; outline: as §1
Rattus norvegicus [4] = assay: Biodistribution in Sprague-Dawley rat small intestine 2 minutes after intravenous administration, [99mTc]/[125I] IAP ratio); format: ADME, organism-based; details: in vivo; outline: as §1
Rattus norvegicus [5] = assay: Biodistribution in Sprague-Dawley rat spleen 15 minutes after intravenous administration, [99mTc]/[125I] IAP ratio); format: ADME, organism-based; details: in vivo, 0.25 h; outline: as §1
Rattus norvegicus [6] = assay: Biodistribution in Sprague-Dawley rat spleen 2 minutes after intravenous administration, [99mTc]/[125I] IAP ratio); format: ADME, organism-based; details: in vivo; outline: as §1
Rattus norvegicus [7] = assay: Biodistribution in Sprague-Dawley rat thyroid 15 minutes after intravenous administration, [99mTc]/[125I] IAP ratio); format: ADME, organism-based, Thyroid gland; details: in vivo, 0.25 h; outline: as §1
Rattus norvegicus [8] = assay: Biodistribution in Sprague-Dawley rat thyroid 2 minutes after intravenous administration, [99mTc]/[125I] IAP ratio); format: ADME, organism-based, Thyroid gland; details: in vivo; outline: as §1
Rattus norvegicus [9] = assay: Biodistribution in Sprague-Dawley rat blood 15 minutes after intravenous administration, [99mTc]/[125I] IAP ratio); format: ADME, organism-based; details: in vivo, 0.25 h; outline: as §1
Rattus norvegicus [10] = assay: Biodistribution in Sprague-Dawley rat blood 2 minutes after intravenous administration, [99mTc]/[125I] IAP ratio); format: ADME, organism-based; details: in vivo; outline: as §1
Rattus norvegicus [11] = assay: Biodistribution in Sprague-Dawley rat brain 15 minutes after intravenous administration, [99mTc]/[125I] IAP ratio); format: ADME, organism-based; details: in vivo, 0.25 h; outline: as §1
Rattus norvegicus [12] = assay: Biodistribution in Sprague-Dawley rat brain 2 minutes after intravenous administration, [99mTc]/[125I] IAP ratio); format: ADME, organism-based; details: in vivo; outline: as §1
Rattus norvegicus [13] = assay: Biodistribution in Sprague-Dawley rat heart 15 minutes after intravenous administration, [99mTc]/[125I] IAP ratio); format: ADME, organism-based; details: in vivo, 0.25 h; outline: as §1
Rattus norvegicus [14] = assay: Biodistribution in Sprague-Dawley rat heart 2 minutes after intravenous administration, [99mTc]/[125I] IAP ratio); format: ADME, organism-based; details: in vivo; outline: as §1
Rattus norvegicus [15] = assay: Biodistribution in Sprague-Dawley rat stomach 15 minutes after intravenous administration, [99mTc]/[125I] IAP ratio); format: ADME, organism-based; details: in vivo, 0.25 h; outline: as §1
Rattus norvegicus [16] = assay: Biodistribution in Sprague-Dawley rat stomach 2 minutes after intravenous administration, [99mTc]/[125I] IAP ratio); format: ADME, organism-based; details: in vivo; outline: as §1
Rattus norvegicus [17] = assay: Biodistribution in Sprague-Dawley rat kidneys(2) 2 minutes after intravenous administration, [99mTc]/[125I] IAP ratio); format: ADME, organism-based, Kidney; details: in vivo; outline: as §1
Rattus norvegicus [18] = assay: Biodistribution in Sprague-Dawley rat liver 15 minutes after intravenous administration, [99mTc]/[125I] IAP ratio); format: ADME, organism-based; details: in vivo, 0.25 h; outline: as §1
Rattus norvegicus [19] = assay: Biodistribution in Sprague-Dawley rat liver 2 minutes after intravenous administration, [99mTc]/[125I] IAP ratio); format: ADME, organism-based; details: in vivo; outline: as §1
Rattus norvegicus [20] = assay: Biodistribution in Sprague-Dawley rat lungs(2) 15 minutes after intravenous administration, [99mTc]/[125I] IAP ratio); format: ADME, organism-based, Lung; details: in vivo, 0.25 h; outline: as §1
Rattus norvegicus [21] = assay: Biodistribution in Sprague-Dawley rat lungs(2) 2 minutes after intravenous administration, [99mTc]/[125I] IAP ratio); format: ADME, organism-based, Lung; details: in vivo; outline: as §1
Rattus norvegicus [22] = assay: Biodistribution in Sprague-Dawley rat muscle 15 minutes after intravenous administration, [99mTc]/[125I] IAP ratio); format: ADME, organism-based, Muscle tissue; details: in vivo, 0.25 h; outline: as §1
Rattus norvegicus [23] = assay: Biodistribution in Sprague-Dawley rat muscle 2 minutes after intravenous administration, [99mTc]/[125I] IAP ratio); format: ADME, organism-based, Muscle tissue; details: in vivo; outline: as §1
Rattus norvegicus [24] = assay: Biodistribution in Sprague-Dawley rat skin 15 minutes after intravenous administration, [99mTc]/[125I] IAP ratio); format: ADME, organism-based, Zone of skin; details: in vivo, 0.25 h; outline: as §1
[25] = Partition coefficient was determined at pH 7.0.; format: ADME; details: octanol/water
Outline: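 99mTc-labelled BAT complex shaken with 3 g each of 1-octanol and 0.1 M phosphate buffer (pH 7.0), vortexed 3 min at room temperature, centrifuged 5 min. Two 0.5 g samples per layer counted in a well counter; PC = cpm/g octanol over cpm/g buffer. Octanol layer repartitioned until values were consistent; usually repeated three times.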

Homo sapiens = organism: Homo sapiens; assay: The human serum protein binding activity was determined; format: functional
Outline: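 Equilibrium dialysis: 0.4 mL pooled human serum against 0.4 mL 0.15 M phosphate buffer pH 7.4 containing 99mTc complex (~0.025 μCi), rotated 18 h at 37 °C. Both sides weighed and counted; percent free = buffer/serum radioactivity concentration ratio × 100. Membrane counted afterwards to check membrane binding.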

Rattus norvegicus [26] = assay: Biodistribution in Sprague-Dawley rat brain 2 minutes after intravenous administration.; format: ADME, organism-based; details: in vivo
Outline: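 Rats received the 99mTc complex iv together with [125I]iodoantipyrine as internal reference and were killed by cardiectomy. Brain was excised, weighed and gamma-counted. Percent dose/organ was obtained by comparing tissue activity with diluted aliquots of the injected dose, averaged over three rats. Radiochemical purity of the complexes was >95% by HPLC.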

SMILES | Dose (Rattus norvegicus [1]) | Dose (Rattus norvegicus [2]) | Dose (Rattus norvegicus [3]) | Dose (Rattus norvegicus [4]) | Dose (Rattus norvegicus [5]) | Dose (Rattus norvegicus [6]) | Dose (Rattus norvegicus [7]) | Dose (Rattus norvegicus [8]) | Dose (Rattus norvegicus [9]) | Dose (Rattus norvegicus [10]) | Dose (Rattus norvegicus [11]) | Dose (Rattus norvegicus [13]) | Dose (Rattus norvegicus [14]) | Dose (Rattus norvegicus [15]) | Dose (Rattus norvegicus [16]) | Dose (Rattus norvegicus [17]) | Dose (Rattus norvegicus [18]) | Dose (Rattus norvegicus [19]) | Dose (Rattus norvegicus [20]) | Dose (Rattus norvegicus [21]) | also measured
COc1ccccc1C(CNCC(C)(C)S)NCC(C)(C)S (configuration not stated) | 1.1% | 5.21% | 12.5% | 4.47% | 0.197% | 0.149% | 0.063% | 0.292% | 2.56% | 7.81% | 0.297% | 0.395% | 4.46% | 3.16% | 1.07% | 3.23% | 17.4% | 11.9% | 0.877% | 5.49% | Dose (Rattus norvegicus [12]): 2.3%; Dose (Rattus norvegicus [22]): 15.1%; Dose (Rattus norvegicus [23]): 7.09%; Dose (Rattus norvegicus [24]): 11.8%; Partition coefficient [25]: 260; Free (Homo sapiens): 23.4%
CC(C)(S)CNCC(NCC(C)(C)S)c1ccccc1O (configuration not stated) | 1.73% | 7.45% | 18.2% | 6.24% | 0.323% | 0.407% | 0.057% | 0.189% | 4.77% | 14.5% | 0.229% | 0.441% | 3.31% | 5.46% | 1.61% | 4.75% | 25.4% | 29% | 1.52% | 4.94% | Dose (Rattus norvegicus [26]): 0.408%; Dose (Rattus norvegicus [22]): 12.4%; Dose (Rattus norvegicus [23]): 8.66%; Dose (Rattus norvegicus [24]): 8.17%; Partition coefficient [25]: 248; Free (Homo sapiens): 14.7%

From ChEMBL document CHEMBL1123041, “Synthesis of new bis(aminoethanethiol) (BAT) derivatives: possible ligands for 99mTc brain imaging agents” (J Med Chem, 1985)
